Assay results from ChEMBL document CHEMBL1944580, “Synthesis of novel sulfonamide-1,2,4-triazoles, 1,3,4-thiadiazoles and 1,3,4-oxadiazoles, as potential antibacterial and antifungal agents. Biological evaluation and conformational analysis studies” (2012).
Converted amounts (≈) assume the structure as drawn.

How the values were obtained:
Staphylococcus aureus [1] = test: Antibacterial activity against Staphylococcus aureus ATCC 6538 after 24 hrs by micro dilution method; assay type: functional; conditions: ATCC 6538, 24 h
Summary of the method: (§1)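 Microdilution MIC in 96-well plates. Bacterial suspensions adjusted in sterile saline to 1.0 × 10^5 CFU/ml, giving 1.0 × 10^4 cfu per well in LB broth. Compounds tested at up to 1 mg/ml. Plates incubated 24 h. MIC taken as the lowest concentration with no visible growth under a binocular microscope. OD at 655 nm was also read against a blank and the positive control. Streptomycin and ampicillin were the positive controls.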

Bacillus cereus [2] = test: Antibacterial activity against Bacillus cereus clinical isolate after 24 hrs by micro dilution method; assay type: functional; summary of the method: as §1
Micrococcus flavus [3] = test: Antibacterial activity against Micrococcus flavus ATCC 10240 after 24 hrs by micro dilution method; assay type: functional; conditions: ATCC 10240, 24 h; summary of the method: as §1
Listeria monocytogenes [4] = test: Antibacterial activity against Listeria monocytogenes NCTC 7973 after 24 hrs by micro dilution method; assay type: functional; conditions: NCTC 7973, 24 h; summary of the method: as §1
Pseudomonas aeruginosa [5] = test: Antibacterial activity against Pseudomonas aeruginosa ATCC 27853 after 24 hrs by micro dilution method; assay type: functional; conditions: ATCC 27853, 24 h; summary of the method: as §1
Enterobacter cloacae [6] = test: Antibacterial activity against Enterobacter cloacae human isolate after 24 hrs by micro dilution method; assay type: functional; summary of the method: as §1
Salmonella typhimurium [7] = test: Antibacterial activity against Salmonella Typhimurium ATCC 13311 after 24 hrs by micro dilution method; assay type: functional, Salmonella enterica subsp. enterica serovar Typhimurium; conditions: Salmonella enterica, ATCC 13311, 24 h; summary of the method: as §1
Escherichia coli [8] = test: Antibacterial activity against Escherichia coli ATCC 35210 after 24 hrs by micro dilution method; assay type: functional; conditions: ATCC 35210, 24 h; summary of the method: as §1
Staphylococcus aureus [9] = test: Antibacterial activity against Staphylococcus aureus ATCC 6538 treated for 24 hrs followed by sub-cultivated for 72 hrs by micro dilution method; assay type: functional
Summary of the method: (§2)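 2 µl from each well was serially subcultured into 100 µl fresh broth per well and incubated a further 72 h. MBC is the lowest concentration with no visible growth, taken as 99.5% killing of the original inoculum. Streptomycin and ampicillin were the positive controls.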

Bacillus cereus [10] = test: Antibacterial activity against Bacillus cereus clinical isolate treated for 24 hrs followed by sub-cultivated for 72 hrs by micro dilution method; assay type: functional; summary of the method: as §2
Micrococcus flavus [11] = test: Antibacterial activity against Micrococcus flavus ATCC 10240 treated for 24 hrs followed by sub-cultivated for 72 hrs by micro dilution method; assay type: functional; summary of the method: as §2
Listeria monocytogenes [12] = test: Antibacterial activity against Listeria monocytogenes NCTC 7973 treated for 24 hrs followed by sub-cultivated for 72 hrs by micro dilution method; assay type: functional; summary of the method: as §2
Pseudomonas aeruginosa [13] = test: Antibacterial activity against Pseudomonas aeruginosa ATCC 27853 treated for 24 hrs followed by sub-cultivated for 72 hrs by micro dilution method; assay type: functional; summary of the method: as §2
Enterobacter cloacae [14] = test: Antibacterial activity against Enterobacter cloacae human isolate treated for 24 hrs followed by sub-cultivated for 72 hrs by micro dilution method; assay type: functional; summary of the method: as §2
Salmonella typhimurium [15] = test: Antibacterial activity against Salmonella Typhimurium ATCC 13311 treated for 24 hrs followed by sub-cultivated for 72 hrs by micro dilution method; assay type: functional, Salmonella enterica subsp. enterica serovar Typhimurium; conditions: Salmonella enterica; summary of the method: as §2
Escherichia coli [16] = test: Antibacterial activity against Escherichia coli ATCC 35210 treated for 24 hrs followed by sub-cultivated for 72 hrs by micro dilution method; assay type: functional; summary of the method: as §2
Talaromyces funiculosus [17] = test: Antifungal activity against Penicillium funiculosum ATCC 36839 after 72 hrs by serial dilution method; assay type: functional; conditions: ATCC 36839, 72 h
Summary of the method: (§3)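 Modified microdilution MIC. Spores were washed from malt agar cultures with sterile 0.85% saline containing 0.1% Tween 80 and adjusted to about 1.0 × 10^5 per 100 µl well in malt broth. Compounds were dissolved in DMSO (1 mg/ml). Plates incubated 72 h at 28 °C. MIC is the lowest concentration with no visible growth under a binocular microscope. Bifonazole and ketoconazole were the references.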

Penicillium ochrochloron [18] = test: Antifungal activity against Penicillium ochrochloron ATCC 9112 after 72 hrs by serial dilution method; assay type: functional; conditions: ATCC 9112, 72 h; summary of the method: as §3
Trichoderma viride [19] = test: Antifungal activity against Trichoderma viride IAM 5061 after 72 hrs by serial dilution method; assay type: functional; conditions: IAM 5061, 72 h; summary of the method: as §3
Aspergillus fumigatus [20] = test: Antifungal activity against Aspergillus fumigatus human isolate after 72 hrs by serial dilution method; assay type: functional; summary of the method: as §3
Aspergillus niger [21] = test: Antifungal activity against Aspergillus niger ATCC 6275 after 72 hrs by serial dilution method; assay type: functional; conditions: ATCC 6275, 72 h; summary of the method: as §3
Aspergillus flavus [22] = test: Antifungal activity against Aspergillus flavus ATCC 9643 after 72 hrs by serial dilution method; assay type: functional; conditions: ATCC 9643, 72 h; summary of the method: as §3
Aspergillus versicolor [23] = test: Antifungal activity against Aspergillus versicolor ATCC 11730 after 72 hrs by serial dilution method; assay type: functional; conditions: ATCC 11730, 72 h; summary of the method: as §3
Fulvia fulva [24] = test: Antifungal activity against Fulvia fulva after 72 hrs by serial dilution method; assay type: functional; summary of the method: as §3
Talaromyces funiculosus [25] = test: Antifungal activity against Penicillium funiculosum ATCC 36839 treated for 72 hrs followed by sub-cultivated for 5 days by serial dilution method; assay type: functional
Summary of the method: (§4)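 MFC obtained after the 72 h, 28 °C malt-broth microdilution (spore inoculum about 1.0 × 10^5 per well, compounds from 1 mg/ml DMSO). 2 µl was serially subcultured into 100 µl broth per well and incubated a further 5 days at 28 °C. MFC is the lowest concentration with no visible growth, taken as 99.5% killing of the original inoculum.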

Penicillium ochrochloron [26] = test: Antifungal activity against Penicillium ochrochloron ATCC 9112 treated for 72 hrs followed by sub-cultivated for 5 days by serial dilution method; assay type: functional; summary of the method: as §4
Trichoderma viride [27] = test: Antifungal activity against Trichoderma viride IAM 5061 treated for 72 hrs followed by sub-cultivated for 5 days by serial dilution method; assay type: functional; summary of the method: as §4
Aspergillus fumigatus [28] = test: Antifungal activity against Aspergillus fumigatus human isolate treated for 72 hrs followed by sub-cultivated for 5 days by serial dilution method; assay type: functional; summary of the method: as §4
Aspergillus niger [29] = test: Antifungal activity against Aspergillus niger ATCC 6275 treated for 72 hrs followed by sub-cultivated for 5 days by serial dilution method; assay type: functional; summary of the method: as §4
Aspergillus flavus [30] = test: Antifungal activity against Aspergillus flavus ATCC 9643 treated for 72 hrs followed by sub-cultivated for 5 days by serial dilution method; assay type: functional; summary of the method: as §4
Aspergillus versicolor [31] = test: Antifungal activity against Aspergillus versicolor ATCC 11730 treated for 72 hrs followed by sub-cultivated for 5 days by serial dilution method; assay type: functional; summary of the method: as §4
Fulvia fulva [32] = test: Antifungal activity against Fulvia fulva treated for 72 hrs followed by sub-cultivated for 5 days by serial dilution method; assay type: functional; summary of the method: as §4

Row | Structure (SMILES) | MIC (Staphylococcus aureus [1]) | MIC (Bacillus cereus [2]) | MIC (Micrococcus flavus [3]) | MIC (Listeria monocytogenes [4]) | MIC (Pseudomonas aeruginosa [5]) | MIC (Enterobacter cloacae [6]) | MIC (Salmonella typhimurium [7]) | MIC (Escherichia coli [8]) | MBC (Staphylococcus aureus [9]) | MBC (Bacillus cereus [10]) | MBC (Micrococcus flavus [11]) | MBC (Listeria monocytogenes [12]) | MBC (Pseudomonas aeruginosa [13]) | MBC (Enterobacter cloacae [14]) | MBC (Salmonella typhimurium [15]) | MBC (Escherichia coli [16]) | further results
1 | CCCCn1c(Cc2cc(OC)c(OC)cc2S(=O)(=O)N(C)C)n[nH]c1=S | 240 µM (≈ 99.5 µg/mL) | 240 µM (≈ 99.5 µg/mL) | 240 µM (≈ 99.5 µg/mL) | 240 µM (≈ 99.5 µg/mL) | 480 µM (≈ 199 µg/mL) | 240 µM (≈ 99.5 µg/mL) | 240 µM (≈ 99.5 µg/mL) | 480 µM (≈ 199 µg/mL) | 480 µM (≈ 199 µg/mL) | 480 µM (≈ 199 µg/mL) | 480 µM (≈ 199 µg/mL) | 240 µM (≈ 99.5 µg/mL) | 480 µM (≈ 199 µg/mL) | 240 µM (≈ 99.5 µg/mL) | 240 µM (≈ 99.5 µg/mL) | 480 µM (≈ 199 µg/mL) | MIC (Talaromyces funiculosus [17]): 120 µM (≈ 49.7 µg/mL); MIC (Penicillium ochrochloron [18]): 120 µM (≈ 49.7 µg/mL); MIC (Trichoderma viride [19]): 60 µM (≈ 24.9 µg/mL); MIC (Aspergillus fumigatus [20]): 120 µM (≈ 49.7 µg/mL); MIC (Aspergillus niger [21]): 60 µM (≈ 24.9 µg/mL); MIC (Aspergillus flavus [22]): 60 µM (≈ 24.9 µg/mL); MIC (Aspergillus versicolor [23]): 240 µM (≈ 99.5 µg/mL); MIC (Fulvia fulva [24]): 120 µM (≈ 49.7 µg/mL); MFC (Talaromyces funiculosus [25]): 240 µM (≈ 99.5 µg/mL); MFC (Penicillium ochrochloron [26]): 480 µM (≈ 199 µg/mL); MFC (Trichoderma viride [27]): 120 µM (≈ 49.7 µg/mL); MFC (Aspergillus fumigatus [28]): 240 µM (≈ 99.5 µg/mL); MFC (Aspergillus niger [29]): 120 µM (≈ 49.7 µg/mL); MFC (Aspergillus flavus [30]): 240 µM (≈ 99.5 µg/mL); MFC (Aspergillus versicolor [31]): 480 µM (≈ 199 µg/mL); MFC (Fulvia fulva [32]): 240 µM (≈ 99.5 µg/mL)
2 | CC1(C)S[C@@H]2[C@H](NC(=O)[C@H](N)c3ccccc3)C(=O)N2[C@H]1C(=O)O [AMPICILLIN] | 250 µM (≈ 87.4 µg/mL) | 250 µM (≈ 87.4 µg/mL) | 250 µM (≈ 87.4 µg/mL) | 370 µM (≈ 129 µg/mL) | 740 µM (≈ 259 µg/mL) | 370 µM (≈ 129 µg/mL) | 250 µM (≈ 87.4 µg/mL) | 370 µM (≈ 129 µg/mL) | 370 µM (≈ 129 µg/mL) | 370 µM (≈ 129 µg/mL) | 370 µM (≈ 129 µg/mL) | 490 µM (≈ 171 µg/mL) | 1240 µM (≈ 433 µg/mL) | 490 µM (≈ 171 µg/mL) | 490 µM (≈ 171 µg/mL) | 740 µM (≈ 259 µg/mL) | –
